1 substance from paper PMC4775349 (Chemical communications (Cambridge, England), 2016) can be followed below.

The target in this assay is T1, His6-Te2FT (Thermosynechococcus vestitus, UniProt Q8DK72).
T1 sequence (Q8DK72 1-293): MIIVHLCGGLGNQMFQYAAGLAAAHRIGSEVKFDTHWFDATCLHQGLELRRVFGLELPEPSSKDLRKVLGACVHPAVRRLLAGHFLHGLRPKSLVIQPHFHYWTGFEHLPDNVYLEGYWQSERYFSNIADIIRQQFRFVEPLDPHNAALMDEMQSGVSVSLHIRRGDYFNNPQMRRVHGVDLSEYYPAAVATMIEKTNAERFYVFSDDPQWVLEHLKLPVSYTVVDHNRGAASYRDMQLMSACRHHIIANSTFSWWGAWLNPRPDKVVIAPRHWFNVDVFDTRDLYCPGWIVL
The experiment in a line: HPLC-based fucosyltransferase kinetics. The class given is biochemical. Conditions: α1–2-fucosyltransferase activity; acceptor; donor GDP-fucose. The procedure, abridged: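 Enzyme is N-His6-tagged Te2FT from the pET15b vector, expressed in E. coli at 16 °C for 20 h with shaking at 120 rpm. It was purified on a Ni2+ column and quantified by bicinchoninic acid assay. Apparent kinetic parameters (kcat, KM, kcat/KM) were determined for α1–2-fucosyltransferase activity. The acceptor was Galβ1–3GlcNAcβ2AA and the donor was GDP-fucose.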

By Km is commonly meant the substrate concentration at which the rate is half of its maximum.

As to Galβ1–3GlcNAcβ2AA, the Km is 790 ± 110 µM.
